# Test results taken from ChEMBL document CHEMBL2169813, “Cell death triggered by synthetic flavonoids in human leukemia cells is amplified by the inhibition of extracellular signal-regulated kinase signaling” (Eur J Med Chem, 2012).
# pIC50: −log10 of the molar value. Active and inactive are the calls of the source. No cut-off for these calls is given here.
# Tests used:
# HL-60 [1] = assay: Induction of cytochrome-c release in human HL60 cells at 30 uM incubated for 24 hrs by immunoblotting method; format: functional, cell-based
# Outline: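 HL-60 cells treated 24 h with 30 µM compound. Cytosolic extracts immunoblotted for cytochrome c released from mitochondria. β-Actin used as loading control.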
# HL-60 [2] = assay: Induction of cyclin D1 protein expression in human HL60 cells at 30 uM incubated for 24 hrs by Western blotting method; format: functional, cell-based
# Outline: (§1)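 HL-60 cells (1 × 10⁶/mL) exposed to compound, harvested at 24 h. Lysed in Tris-HCl pH 7.4/Triton X-100 buffer with phosphatase and protease inhibitors, 15 min at 4 °C. Equal protein run on SDS-PAGE (7.5% PARP, 12.5% caspases) and immunoblotted on PVDF. β-Actin used as loading control.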
# HL-60 [3] = assay: Cell cycle arrest in human HL60 cells assessed as accumulation at subG1 phase at 30 uM incubated for 24 hrs by flow cytometry (reference value: 2.3 +/- 0.5%); format: functional
# HL-60 [4] = assay: Induction of procaspase-3 processing in human HL60 cells at 30 uM incubated for 24 hrs by immunoblotting method; format: functional, cell-based; outline: as §1
# HL-60 [5] = assay: Cytotoxicity against human HL60 cells at 100 uM after 72 hrs by MTT assay
# [6] = biological target: T1, c-Jun N-terminal kinase, JNK (Homo sapiens) (UniProt P45983+P53779+P45984); assay: Induction of JNK/SAPK phosphorylation in human HL60 cells after 30 mins by Western blotting; format: cell-based; details: HL-60
# Outline: (§2)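 HL-60 cells (1 × 10⁶/mL) treated with compound (10–30 µM) for various times. Where used, PD98059 (10 µM) was added 1 h beforehand. Lysates run on 10% SDS-PAGE and immunoblotted for phosphorylated ERK 1/2, JNK/SAPK or p38MAPK. Blots stripped and reprobed for the total kinase as loading control.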
# HL-60 [7] = assay: Cell cycle arrest in human HL60 cells assessed as accumulation at G2/M phase at 10 uM incubated for 24 hrs by flow cytometry (reference value: 33.2 +/- 2.1%); format: functional
# HL-60 [8] = assay: Induction of caspase activation in human HL60 cells assessed as increase in PARP cleavage at 30 uM incubated for 24 hrs by immunoblotting method; format: functional, cell-based; outline: as §1
# HL-60 [9] = assay: Cell cycle arrest in human HL60 cells assessed as accumulation at G2/M phase at 30 uM incubated for 24 hrs by flow cytometry (reference value: 33.2 +/- 2.1%); format: functional
# HL-60 [10] = assay: Cytotoxicity against human HL60 cells after 72 hrs by MTT assay; format: functional, cell-based; details: HL-60, 72 h
# Outline: (§3)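 MTT colorimetric assay on HL-60 and HL-60/MX1 cells (RPMI 1640, 10% heat-inactivated FBS), 72 h exposure, absorbance 570 nm. IC50 obtained graphically by curve fitting. Means ± S.E. of three independent experiments, each in triplicate.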
# [11] = biological target: T2, Mitogen-activated protein kinase; ERK1/ERK2 (Homo sapiens) (UniProt P27361+P28482); assay: Induction of ERK1/2 phosphorylation in human HL60 cells after 6 hrs by Western blotting; format: cell-based; details: HL-60; outline: as §2
# T2 sequence (P27361 whole entry, looked up): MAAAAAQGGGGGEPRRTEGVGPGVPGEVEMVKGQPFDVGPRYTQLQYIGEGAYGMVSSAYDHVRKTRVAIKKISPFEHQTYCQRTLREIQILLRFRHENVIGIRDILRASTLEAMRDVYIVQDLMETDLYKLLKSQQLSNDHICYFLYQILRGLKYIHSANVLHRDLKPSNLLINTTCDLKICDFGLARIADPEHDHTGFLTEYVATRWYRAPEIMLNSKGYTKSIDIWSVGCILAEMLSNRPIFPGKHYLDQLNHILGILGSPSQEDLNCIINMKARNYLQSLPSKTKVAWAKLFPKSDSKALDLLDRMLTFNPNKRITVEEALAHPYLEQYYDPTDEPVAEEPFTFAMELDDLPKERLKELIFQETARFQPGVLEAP
# T2 sequence (P28482 whole entry, looked up): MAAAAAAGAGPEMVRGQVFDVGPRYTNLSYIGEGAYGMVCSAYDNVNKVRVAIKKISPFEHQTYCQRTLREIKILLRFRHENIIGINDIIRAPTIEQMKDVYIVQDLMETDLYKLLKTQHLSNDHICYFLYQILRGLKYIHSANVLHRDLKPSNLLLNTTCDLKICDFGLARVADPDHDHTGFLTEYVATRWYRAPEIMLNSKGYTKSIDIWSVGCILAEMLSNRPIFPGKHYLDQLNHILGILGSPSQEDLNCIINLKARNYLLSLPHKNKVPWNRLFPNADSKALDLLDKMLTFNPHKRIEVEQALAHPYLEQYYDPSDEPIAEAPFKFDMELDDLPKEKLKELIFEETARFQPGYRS
# HL-60 [12] = assay: Induction of procaspase-7 processing in human HL60 cells at 30 uM incubated for 24 hrs by immunoblotting method; format: functional, cell-based; outline: as §1
# HL-60 [13] = assay: Induction of apoptosis in human HL60 cells assessed as hypodiploid cells level at 30 uM incubated for 24 hrs in presence of caspase-9 inhibitor z-LEHD-fmk by flow cytometry; format: functional, cell-based
# Outline: (§4)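 HL-60 cells given 30 µM compound for 24 h, alone or with z-VAD-fmk (100 µM), z-DEVD-fmk, z-IETD-fmk or z-LEHD-fmk (each 50 µM). Propidium iodide staining, hypodiploid cells quantified by flow cytometry. Three independent experiments, each in triplicate.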
# [14] = biological target: T3, MAP kinase p38 (Homo sapiens) (UniProt O15264+Q15759+Q16539+P53778); assay: Induction of p38MAPK phosphorylation in human HL60 cells after 2 hrs by Western blotting; format: cell-based; details: HL-60; outline: as §2
# HL-60 [15] = assay: Induction of DNA fragmentation in human HL60 cells at 10 uM incubated for 24 hrs by agarose gel electrophoresis; format: functional, cell-based
# Outline: (§5)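 HL-60 cells treated with the indicated concentrations. Genomic DNA extracted, run on agarose gel and visualised under UV after ethidium bromide staining, looking for internucleosomal fragmentation.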
# HL-60 [16] = assay: Increase in apoptosis in human HL60 cells assessed as hypodiploid cells level incubated for 24 hrs in presence of 10 uM MEK1/2 inhibitor PD98059 by flow cytometry (reference value: 16%); format: functional
# Outline: (§6)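 HL-60 cells preincubated 1 h with PD98059 (10 µM), SP600125 (10 µM) or SB203580 (2 µM), then treated with compound. Hypodiploid (apoptotic) cells quantified by flow cytometry of propidium iodide-stained nuclei. Three independent experiments, each in triplicate.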
# HL-60 [17] = assay: Induction of apoptosis in human HL60 cells assessed as incidence of condensed and fragmented chromatin at 30 uM incubated for 24 hrs by fluorescent microscopy; format: functional, cell-based
# [18] = biological target: T2, Mitogen-activated protein kinase; ERK1/ERK2 (Homo sapiens); assay: Induction of ERK1/2 phosphorylation in human HL60 cells after 30 mins in presence of 10 uM MEK1/2 inhibitor PD98059 by Western blotting; format: cell-based; details: HL-60; outline: as §2
# HL-60 [19] = assay: Induction of procaspase-8 hydrolysis in human HL60 cells at 30 uM incubated for 24 hrs by immunoblotting method; format: functional, cell-based; outline: as §1
# HL-60 [20] = assay: Cell cycle arrest in human HL60 cells assessed as accumulation at S phase at 10 uM incubated for 24 hrs by flow cytometry (reference value: 16.7 +/- 0.5%); format: functional
# HL-60 [21] = assay: Induction of apoptosis in human HL60 cells assessed as hypodiploid cells level at 30 uM incubated for 24 hrs in presence of caspase-3 and -7 inhibitor z-DEVD-fmk by flow cytometry; format: functional, cell-based; outline: as §4
# HL-60 [22] = assay: Induction of p21'Cip1 protein expression in human HL60 cells at 30 uM incubated for 24 hrs by Western blotting method; format: functional, cell-based; outline: as §1
# [23] = Cytotoxicity against human HL60/MX1 cells after 72 hrs by MTT assay; format: functional, cell-based; details: HL60/MX1, 72 h; outline: as §3
# HL-60 [24] = assay: Induction of Bid protein cleavage in human HL60 cells at 30 uM incubated for 24 hrs by Western blotting method; format: functional, cell-based; outline: as §1
# HL-60 [25] = assay: Cell cycle arrest in human HL60 cells assessed as accumulation at subG1 phase at 10 uM incubated for 24 hrs by flow cytometry (reference value: 2.3 +/- 0.5%); format: functional
# HL-60 [26] = assay: Cell cycle arrest in human HL60 cells assessed as accumulation at S phase at 30 uM incubated for 24 hrs by flow cytometry (reference value: 16.7 +/- 0.5%); format: functional
# HL-60 [27] = assay: Induction of apoptosis in human HL60 cells assessed as hypodiploid cells level incubated for 24 hrs in presence of 10 uM JNK/SAPK inhibitor SP600125 by flow cytometry; format: functional, cell-based; outline: as §6
# HL-60 [28] = assay: Induction of procaspase-9 cleavage in human HL60 cells at 30 uM incubated for 24 hrs by immunoblotting method; format: functional, cell-based; outline: as §1
# [29] = biological target: T2, Mitogen-activated protein kinase; ERK1/ERK2 (Homo sapiens); assay: Induction of ERK1/2 phosphorylation in human HL60 cells after 30 mins by Western blotting; format: cell-based; details: HL-60; outline: as §2
# HL-60 [30] = assay: Cell cycle arrest in human HL60 cells assessed as accumulation at G1 phase at 30 uM incubated for 24 hrs by flow cytometry (reference value: 48 +/- 1.6%); format: functional
# PBMC [31] = assay: Cytotoxicity against human proliferating PBMCs up to 30 uM; format: cell-based
# Outline: (§7)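 HL-60 cells, quiescent (fresh) PBMC and phytohemagglutinin-activated healthy human PBMC cultured 48 h over a concentration range of compound. Proliferation measured. Means ± SE of two independent experiments, each in triplicate.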
# HL-60 [32] = assay: Induction of procaspase-6 processing in human HL60 cells at 30 uM incubated for 24 hrs by immunoblotting method; format: functional, cell-based; outline: as §1
# HL-60 [33] = assay: Induction of DNA fragmentation in human HL60 cells at 30 uM incubated for 24 hrs by agarose gel electrophoresis; format: functional, cell-based; outline: as §5
# HL-60 [34] = assay: Cell cycle arrest in human HL60 cells assessed as accumulation at G1 phase at 10 uM incubated for 24 hrs by flow cytometry (reference value: 48 +/- 1.6%); format: functional
# HL-60 [35] = assay: Induction of apoptosis in human HL60 cells assessed as hypodiploid cells level at 30 uM incubated for 24 hrs in presence of caspase-8 inhibitor z-IETD-fmk by flow cytometry; format: functional, cell-based; outline: as §4
# [36] = biological target: T3, MAP kinase p38 (Homo sapiens); assay: Induction of p38MAPK phosphorylation in human HL60 cells after 30 mins by Western blotting; format: cell-based; details: HL-60; outline: as §2
# PBMC [37] = assay: Cytotoxicity against human fresh PBMCs up to 30 uM; format: cell-based; outline: as §7
# HL-60 [38] = assay: Induction of apoptosis in human HL60 cells assessed as changes in nuclear morphology at 30 uM incubated for 24 hrs by fluorescence microscopy (reference value: 4.9 +/- 1.0%)
# [39] = biological target: T1, c-Jun N-terminal kinase, JNK (Homo sapiens); assay: Induction of JNK/SAPK phosphorylation in human HL60 cells after 6 hrs by Western blotting; format: cell-based; details: HL-60; outline: as §2
# HL-60 [40] = assay: Cytotoxicity against human HL60 cells up to 30 uM after 72 hrs by MTT assay; format: functional, cell-based
# HL-60 [41] = assay: Induction of apoptosis in human HL60 cells assessed as hypodiploid cells level incubated for 24 hrs in presence of 2 uM p38MAPK inhibitor SB203580 by flow cytometry; format: functional, cell-based; outline: as §6
# HL-60 [42] = assay: Induction of apoptosis in human HL60 cells assessed as hypodiploid cells level at 30 uM incubated for 24 hrs in presence of caspase inhibitor z-VAD-fmk by flow cytometry; format: functional, cell-based; outline: as §4
smiles,measurement,setting,value
COC(=O)c1c(C)c(C)cc2c(=O)cc(-c3ccccc3Cl)oc12,Activity,HL-60 [1],Active
same,Activity,HL-60 [2],Active
same,Activity,HL-60 [3],28.1%
same,Activity,HL-60 [4],Active
same,Activity,HL-60 [5],Active
same,Activity,[6],Active
same,Activity,HL-60 [7],22.9%
same,Activity,HL-60 [8],Active
same,Activity,HL-60 [9],13.5%
same,pIC50,HL-60 [10],5.03
same,Activity,[11],Active
same,Activity,HL-60 [12],Active
same,Activity,HL-60 [13],inactive
same,Activity,[14],inactive
same,Activity,HL-60 [15],Active
same,Activity,HL-60 [16],32%
same,Activity,HL-60 [17],Active
same,Activity,[18],inactive
same,Activity,HL-60 [19],Active
same,Activity,HL-60 [20],16.7%
same,Activity,HL-60 [21],inactive
same,Activity,HL-60 [22],Active
same,pIC50,[23],4.15
same,Activity,HL-60 [24],Active
same,Activity,HL-60 [25],6.3%
same,Activity,HL-60 [26],7.8%
same,Activity,HL-60 [27],Active
same,Activity,HL-60 [28],Active
same,Activity,[29],Active
same,Activity,HL-60 [30],47.2%
same,Activity,PBMC [31],Non-toxic
same,Activity,HL-60 [32],Active
same,Activity,HL-60 [33],Active
same,Activity,HL-60 [34],54.9%
same,Activity,HL-60 [35],inactive
same,Activity,[36],Active
same,Activity,PBMC [37],Non-toxic
same,Activity,HL-60 [38],30.6%
same,Activity,[39],Active
same,Activity,HL-60 [40],Active
same,Activity,HL-60 [41],Active
same,Activity,HL-60 [42],inactive
